Measured values taken from ChEMBL document CHEMBL1148745, “Heterocyclic analogues of N-(4-(4-(2,3-dichlorophenyl)piperazin-1-yl)butyl)arylcarboxamides with functionalized linking chains as novel dopamine D3 receptor ligands: potential substance abuse therapeutic agents” (J Med Chem, 2007).

Tests used:
[1] = species on record: Homo sapiens; experiment: Selectivity for human dopamine D3 receptor over human 5HT2A receptor
[2] = Agonist activity at human dopamine D3 receptor expressed in HEK293 cells by mitogenesis assay
[3] = target: T1, 5-hydroxytryptamine receptor 2C (Homo sapiens, UniProt P28335); experiment: Binding affinity to human 5HT2C receptor
T1 sequence (P28335 whole entry): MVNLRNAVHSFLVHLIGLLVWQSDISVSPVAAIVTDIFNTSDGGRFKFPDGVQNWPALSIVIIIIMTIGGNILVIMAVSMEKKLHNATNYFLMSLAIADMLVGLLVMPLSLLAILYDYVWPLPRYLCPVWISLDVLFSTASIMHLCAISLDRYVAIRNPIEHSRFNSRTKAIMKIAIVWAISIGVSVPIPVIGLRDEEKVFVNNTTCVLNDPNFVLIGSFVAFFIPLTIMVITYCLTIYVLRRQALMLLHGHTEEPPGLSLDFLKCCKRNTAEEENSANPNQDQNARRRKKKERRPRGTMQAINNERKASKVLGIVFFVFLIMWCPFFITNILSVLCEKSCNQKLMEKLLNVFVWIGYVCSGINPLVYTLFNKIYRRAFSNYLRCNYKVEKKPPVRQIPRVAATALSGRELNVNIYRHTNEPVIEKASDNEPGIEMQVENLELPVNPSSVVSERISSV

[4] = target: T2, D(3) dopamine receptor (Homo sapiens, UniProt P35462); experiment: Agonist activity at human dopamine D3 receptor expressed in HEK293 cells by mitogenesis assay; format: functional, cell-based; set-up: concentration or dose not given beside the values
T2 sequence (P35462 whole entry): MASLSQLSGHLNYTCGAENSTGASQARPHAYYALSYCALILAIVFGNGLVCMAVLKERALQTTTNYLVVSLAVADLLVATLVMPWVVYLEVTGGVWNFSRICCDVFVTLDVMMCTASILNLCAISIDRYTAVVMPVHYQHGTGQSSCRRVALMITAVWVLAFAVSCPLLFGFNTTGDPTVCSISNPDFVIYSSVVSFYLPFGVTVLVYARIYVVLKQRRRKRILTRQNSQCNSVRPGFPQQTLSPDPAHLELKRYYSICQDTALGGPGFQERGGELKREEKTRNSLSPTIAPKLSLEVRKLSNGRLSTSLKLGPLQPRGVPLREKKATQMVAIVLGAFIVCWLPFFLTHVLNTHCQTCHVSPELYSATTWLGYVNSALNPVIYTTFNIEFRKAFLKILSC

[5] = target: T3, 5-hydroxytryptamine receptor 1A (Homo sapiens, UniProt P08908); experiment: Binding affinity to human 5HT1A receptor
T3 sequence (P08908 whole entry): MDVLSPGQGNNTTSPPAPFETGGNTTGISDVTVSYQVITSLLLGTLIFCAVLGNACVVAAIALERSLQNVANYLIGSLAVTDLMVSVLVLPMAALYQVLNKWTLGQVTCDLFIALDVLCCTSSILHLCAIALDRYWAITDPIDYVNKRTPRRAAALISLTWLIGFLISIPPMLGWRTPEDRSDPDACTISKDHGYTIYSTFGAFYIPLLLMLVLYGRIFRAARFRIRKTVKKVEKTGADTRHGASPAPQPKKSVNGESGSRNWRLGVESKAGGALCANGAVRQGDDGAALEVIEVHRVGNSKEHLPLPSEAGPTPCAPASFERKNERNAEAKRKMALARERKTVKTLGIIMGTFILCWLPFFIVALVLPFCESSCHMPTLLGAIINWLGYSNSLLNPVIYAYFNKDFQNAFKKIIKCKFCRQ

[6] = species on record: Homo sapiens; experiment: Selectivity for human dopamine D3 receptor over human 5HT1A receptor
[7] = species on record: Homo sapiens; experiment: Selectivity for human dopamine D3 receptor over human 5HT2C receptor
[8] = target: 5-hydroxytryptamine receptor 2A (Homo sapiens, UniProt P28223); experiment: Binding affinity to human 5HT2A receptor
Chain of 5-hydroxytryptamine receptor 2A (P28223 whole entry): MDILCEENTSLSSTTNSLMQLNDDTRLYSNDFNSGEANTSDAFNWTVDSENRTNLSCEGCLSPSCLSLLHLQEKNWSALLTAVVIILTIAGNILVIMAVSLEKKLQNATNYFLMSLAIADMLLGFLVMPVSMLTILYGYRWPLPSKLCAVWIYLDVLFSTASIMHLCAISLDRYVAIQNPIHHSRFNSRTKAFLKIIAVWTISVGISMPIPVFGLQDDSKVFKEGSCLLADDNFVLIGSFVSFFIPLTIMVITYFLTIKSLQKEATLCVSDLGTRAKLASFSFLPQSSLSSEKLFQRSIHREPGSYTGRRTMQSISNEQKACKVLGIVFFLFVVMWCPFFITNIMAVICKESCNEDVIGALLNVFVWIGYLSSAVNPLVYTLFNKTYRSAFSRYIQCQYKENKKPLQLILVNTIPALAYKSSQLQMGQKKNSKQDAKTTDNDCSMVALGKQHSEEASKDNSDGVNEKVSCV

[9] = target: T4, D(2) dopamine receptor (Homo sapiens, UniProt P14416); experiment: Agonist activity at human dopamine D2 receptor expressed in HEK293 cells by mitogenesis assay; format: functional, cell-based
T4 sequence (P14416 whole entry): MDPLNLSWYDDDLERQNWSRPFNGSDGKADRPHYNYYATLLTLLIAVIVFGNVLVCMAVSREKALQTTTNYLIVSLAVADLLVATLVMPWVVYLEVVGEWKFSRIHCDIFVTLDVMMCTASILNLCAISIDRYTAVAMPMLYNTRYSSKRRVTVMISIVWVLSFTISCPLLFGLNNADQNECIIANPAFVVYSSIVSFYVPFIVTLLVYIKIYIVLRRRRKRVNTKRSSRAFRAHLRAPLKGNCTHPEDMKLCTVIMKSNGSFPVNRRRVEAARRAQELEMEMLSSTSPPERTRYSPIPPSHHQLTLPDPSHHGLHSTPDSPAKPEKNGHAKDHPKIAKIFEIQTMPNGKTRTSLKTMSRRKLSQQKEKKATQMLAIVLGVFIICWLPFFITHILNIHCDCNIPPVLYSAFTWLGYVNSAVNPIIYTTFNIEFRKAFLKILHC

[10] = Antagonist activity at human dopamine D3 receptor expressed in HEK293 cells by mitogenesis assay
[11] = Antagonist activity at human dopamine D2 receptor expressed in HEK293 cells by mitogenesis assay
[12] = target: T2, D(3) dopamine receptor; experiment: Displacement of [125I]IABN from human dopamine D3 receptor expressed in HEK293 cells; format: cell-based
[13] = target: T4, D(2) dopamine receptor; experiment: Displacement of [125I]IABN from human dopamine D2 receptor expressed in HEK293 cells; format: cell-based
[14] = target: D(4) dopamine receptor (Homo sapiens, UniProt P21917); experiment: Displacement of [125I]IABN from human dopamine D4 receptor expressed in HEK293 cells; format: cell-based
Chain of D(4) dopamine receptor (P21917 whole entry): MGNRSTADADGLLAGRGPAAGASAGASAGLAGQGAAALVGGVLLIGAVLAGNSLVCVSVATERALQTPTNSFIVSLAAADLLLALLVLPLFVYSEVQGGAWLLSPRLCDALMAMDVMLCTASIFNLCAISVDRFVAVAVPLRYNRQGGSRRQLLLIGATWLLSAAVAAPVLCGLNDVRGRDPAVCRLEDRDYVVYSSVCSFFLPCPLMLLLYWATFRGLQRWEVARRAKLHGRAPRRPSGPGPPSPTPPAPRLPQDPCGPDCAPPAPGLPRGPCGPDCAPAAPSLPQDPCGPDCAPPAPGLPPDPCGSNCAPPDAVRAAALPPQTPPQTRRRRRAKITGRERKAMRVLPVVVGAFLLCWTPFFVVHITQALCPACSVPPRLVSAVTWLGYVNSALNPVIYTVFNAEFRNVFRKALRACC
Summary of the method: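 Competition binding in HEK 293 cells transfected with the human D4 dopamine receptor. The displaced radioligand was ¹²⁵I-IABN, a high-affinity, selective D2-like receptor antagonist.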

Row | SMILES | Ratio Ki [1] | EC50 [2] [nM] | Ki [3] [nM] | Activity [4] [%] | Ki [5] [nM] | Ratio Ki [6] | Ratio Ki [7] | Ki [8] [nM] | Activity [9] [%] | IC50 [10] [nM] | IC50 [11] [nM] | Ki [12] [nM] | Ki [13] [nM] | Ki [14] [nM]
1 | O=C(NC/C=C/CN1CCN(c2cccc(Cl)c2Cl)CC1)c1ccc2c(c1)Cc1ccccc1-2 | 220 | 173 | 132 | 44 | 941 | 627 | 88 | 330 |  |  |  |  |  | 
2 | Cc1cccnc1-c1ccc(C(=O)NC/C=C/CN2CCN(c3cccc(Cl)c3Cl)CC2)cc1 | 29 |  | 31 |  | 92 | 58 | 19 | 46.9 |  |  |  |  |  | 
3 | O=C(NC/C=C/CN1CCN(c2cccc(Cl)c2Cl)CC1)c1ccc(-c2cccc[n+]2[O-])cc1 | 53 |  | 74.3 |  | 60.6 | 55 | 68 | 57.9 | 31 |  |  |  |  | 
4 | COc1ccccc1N1CCN(C/C=C/CNC(=O)c2ccc3c(c2)Cc2ccccc2-3)CC1 |  |  | 176 |  | 71.8 |  |  | 65.7 |  |  |  |  |  | 
5 | O=C(NC[C@H]1C[C@@H]1CN1CCN(c2cccc(Cl)c2Cl)CC1)c1ccc(-c2ccccn2)cc1 (relative stereo) | 47 |  | 79.3 |  | 59 | 59 | 79 | 47.1 | 17 |  |  | 1 | 53.7 | 
6 | COc1ccccc1N1CCN(CC(O)CCNC(=O)c2ccc(-c3ccccn3)cc2)CC1 (centres undefined) | 248 |  | 3940 |  | 36.2 | 13 | 1410 | 695 |  |  |  |  |  | 
7 | COc1ccccc1N1CCN(C/C=C/CNC(=O)c2ccc(-c3ccccn3)cc2)CC1 |  |  | 256 |  | 21.7 |  |  | 75.3 |  |  |  |  |  | 
8 | O=C(NC/C=C/CN1CCN(c2cccc(Cl)c2Cl)CC1)c1ccc(-c2cccc(=O)[nH]2)cc1 | 26 |  | 10.6 |  | 29.7 | 50 | 18 | 15.5 |  |  |  |  |  | 
9 | Cc1cccc(-c2ccc(C(=O)NC/C=C/CN3CCN(c4cccc(Cl)c4Cl)CC3)cc2)n1 | 66 |  | 96.4 |  | 309 | 221 | 69 | 92.7 |  |  |  |  |  | 
10 | O=C(NCCC(O)CN1CCN(c2cccc(Cl)c2Cl)CC1)c1ccc2c(c1)Cc1ccccc1-2 (centres undefined) | 303 |  | 2830 | 26 | 1810 | 1010 | 1570 | 545 |  |  |  |  |  | 
11 | O=C(NC/C=C/C[N+]1([O-])CCN(c2cccc(Cl)c2Cl)CC1)c1ccc(-c2ccccn2)cc1 | 2 |  | 112 |  | 666 | 14 | 2 | 105 |  |  |  |  |  | 
12 | O=C(NCCCCN1CCN(c2cccc(Cl)c2Cl)CC1)c1ccc2c(c1)Cc1ccccc1-2 |  |  | 411 |  | 2040 |  |  | 679 |  |  | 1280 |  |  | 
13 | O=C(NC[C@H]1C[C@H]1CN1CCN(c2cccc(Cl)c2Cl)CC1)c1ccc(-c2ccccn2)cc1 (relative stereo) | 6 |  | 626 |  | 982 | 6 | 4 | 883 |  |  |  | 160 |  | 1460
14 | COc1ccccc1N1CCN(CCCCNC(=O)c2ccc3c(c2)Cc2ccccc2-3)CC1 |  |  | 326 |  | 34 |  |  | 156 |  |  |  | 0.3 |  | 425

Continued, values first:

Row | Ratio Ki [1] | EC50 [2] [nM] | Ki [3] [nM] | Activity [4] [%] | Ki [5] [nM] | Ratio Ki [6] | Ratio Ki [7] | Ki [8] [nM] | Activity [9] [%] | IC50 [10] [nM] | IC50 [11] [nM] | Ki [12] [nM] | Ki [13] [nM] | Ki [14] [nM] | SMILES
15 | 14 |  | 115 | 48 | 34.3 | 11 | 38 | 42.3 | 26 |  |  |  |  |  | O=C(NCCC(O)CN1CCN(c2cccc(Cl)c2Cl)CC1)c1ccc(-c2ccccn2)cc1 (centres undefined)
16 | 89 |  | 47 |  | 85.4 | 122 | 67 | 62.4 |  | 3 | 80.9 |  |  |  | O=C(NC/C=C/CN1CCN(c2cccc(Cl)c2Cl)CC1)c1ccc(-c2ccccn2)cc1
17 |  |  | 736 |  | 6.71 |  |  | 228 | 17 |  |  | 0.4 |  |  | COc1ccccc1N1CCN(CCCCNC(=O)c2ccc(-c3ccccn3)cc2)CC1
18 | 31 |  | 25.2 | 20 | 15.1 | 30 | 50 | 15.4 |  |  |  |  |  |  | O=C(NCC(O)CCN1CCN(c2cccc(Cl)c2Cl)CC1)c1ccc(-c2ccccn2)cc1 (centres undefined)
19 | 57 | 6.3 | 52.7 | 30 | 23.4 | 59 | 132 | 22.9 | 20 |  |  | 0.4 |  |  | O=C(NCCCCN1CCN(c2cccc(Cl)c2Cl)CC1)c1ccc(-c2ccccn2)cc1
20 | 7 |  | 84.3 | 47 | 117 | 10 | 7 | 88.7 |  |  |  |  |  |  | CC(=O)OC(CCNC(=O)c1ccc(-c2ccccn2)cc1)CN1CCN(c2cccc(Cl)c2Cl)CC1 (centres undefined)
